Measured values taken from ChEMBL document CHEMBL1123285, “Substituted 1-benzylimidazole-2-thiols as potent and orally active inhibitors of dopamine beta-hydroxylase” (J Med Chem, 1986).

Key:
[1] = target: T1, Dopamine beta-hydroxylase (Bos taurus, UniProt P15101); test: Binding affinity towards Dopamine beta hydroxylase using tyramine substrate at pH 4.5 in the absence of fumarate
T1 sequence (P15101 whole entry): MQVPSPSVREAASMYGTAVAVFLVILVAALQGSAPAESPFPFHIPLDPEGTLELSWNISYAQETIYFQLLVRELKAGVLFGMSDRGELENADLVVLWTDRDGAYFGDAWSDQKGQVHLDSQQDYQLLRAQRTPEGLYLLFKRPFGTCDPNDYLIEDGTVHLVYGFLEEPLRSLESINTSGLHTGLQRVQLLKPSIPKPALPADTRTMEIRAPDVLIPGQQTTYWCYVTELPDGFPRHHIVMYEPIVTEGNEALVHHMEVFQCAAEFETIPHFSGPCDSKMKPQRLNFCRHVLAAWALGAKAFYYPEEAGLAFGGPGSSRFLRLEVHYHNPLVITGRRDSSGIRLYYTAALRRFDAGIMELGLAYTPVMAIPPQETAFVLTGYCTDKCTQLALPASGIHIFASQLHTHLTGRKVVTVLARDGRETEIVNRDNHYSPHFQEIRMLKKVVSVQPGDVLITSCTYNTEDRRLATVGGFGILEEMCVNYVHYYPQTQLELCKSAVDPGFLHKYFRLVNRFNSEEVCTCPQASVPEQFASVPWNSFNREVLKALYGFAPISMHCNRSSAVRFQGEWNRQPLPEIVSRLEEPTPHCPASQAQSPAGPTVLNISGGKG
Method in brief: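 Homogeneous bovine DBH (sp act. 30–42 U/mg at pH 5.0), tyramine as substrate, pH 4.5, no fumarate. Conditions: 50 mM sodium acetate, ionic strength 0.2, 200 μg/mL bovine catalase, 10 μM Cu²⁺, 10 mM ascorbic acid, 37 °C. Km apparent for tyramine 3.0 mM. Ki fitted with Cleland programs; mean ± SEM.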

Rattus norvegicus [2] = test: DBH inhibitory activity was measured as NE levels in mesenteric artery at dose of 100 mg/kg, po; type: functional, organism-based; design: dose 100 mg/kg
Method in brief: (§1)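 SHR (N = 5) dosed orally twice, about 18 h apart, with vehicle (5% PEG 400 in 1% methocel) or drug at the stated dose. Killed 2 h after the second dose. Mesenteric artery homogenized. Catecholamines measured by COMT methylation with [methyl-3H]-S-adenosylmethionine, chromatographic separation of methylated amines and scintillation counting. Mean ± SEM.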

Rattus norvegicus [3] = test: DBH inhibitory activity was measured as NE levels in mesenteric artery at dose of 25 mg/kg, po; type: functional, organism-based; design: dose 25 mg/kg; method in brief: as §1
Rattus norvegicus [4] = test: DBH inhibitory activity was measured as NE levels in mesenteric artery at dose of 50 mg/kg, po; type: functional, organism-based; design: dose 50 mg/kg; method in brief: as §1
Rattus norvegicus [5] = test: DBH inhibitory activity was measured as dopamine levels in mesenteric artery at dose of 100 mg/kg, po; type: functional, organism-based; design: dose 100 mg/kg; method in brief: as §1
Rattus norvegicus [6] = test: DBH inhibitory activity was measured as dopamine levels in mesenteric artery at dose of 25 mg/kg, po; type: functional, organism-based; design: dose 25 mg/kg; method in brief: as §1
Rattus norvegicus [7] = test: DBH inhibitory activity was measured as dopamine levels in mesenteric artery at dose of 25 mg/kg, po.; type: functional, organism-based; design: dose 25 mg/kg; method in brief: as §1
Rattus norvegicus [8] = test: In vivo evaluation ot the compound in spontaneously hypertensive rats for the mean arterial blood pressure; type: functional
Method in brief: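 Conscious SHR anesthetized with Brevital Na (10 mg/kg, iv) and femoral artery cannulated to a pressure transducer. After 1-h recovery, baseline MAP taken every 15 min for 1 h. Dosed 50 mg/kg ip unless noted, then MAP recorded every 15–30 min for 4 h. Value at 150 min postdose, mean ± SEM.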

[9] = In vivo evaluation ot the compound in spontaneously hypertensive rats for the catecholamine levels by taking the ratio of copamine to norepinephrine; type: functional
Method in brief: (§2)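 Spontaneously hypertensive rats (N = 5) got two oral doses about 18 h apart, either vehicle (5% PEG 400 in 1% methocel) or drug in vehicle, and were killed 2 h after the second dose. The mesenteric artery was homogenized. Dopamine and NE were measured by catechol O-methyltransferase methylation with [methyl-3H]-S-adenosylmethionine, then chromatographic separation and scintillation counting. Values are mean ± SEM.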

[10] = Ratio of dopamine to that of NE levels in mesenteric artery measured at 100 mg/kg po; type: functional; method in brief: as §2
[11] = Ratio of dopamine to that of NE levels in mesenteric artery measured at 25 mg/kg po; type: functional; method in brief: as §2
[12] = Ratio of dopamine to that of NE levels in mesenteric artery measured at 50 mg/kg po; type: functional
[13] = In vivo evaluation ot the compound in spontaneously hypertensive rats for the catecholamine levels by taking the ratio of dopamine to norepinephrine; type: functional; method in brief: as §1

For `Fc1cc(F)cc(Cn2cc[nH]c2=S)c1`, the Ki [1] was 41 nM, the Level (Rattus norvegicus [2]) was 3.05 µg of tissue and the Level (Rattus norvegicus [3]) was 4.94 µg of tissue. The Level (Rattus norvegicus [4]) was 4 µg of tissue, the Level (Rattus norvegicus [5]) was 1.06 µg of tissue and the Level (Rattus norvegicus [6]) was 0.3 µg of tissue. For the same molecule, the Level (Rattus norvegicus [7]) was 0.765 µg of tissue, the MAP (Rattus norvegicus [8]) was 105 mmHg and the Ratio [9] was 0.208. For the same molecule, the Ratio [10] was 0.378, the Ratio [11] was 0.155 and the Ratio [12] was 0.204.
In the case of `Oc1c(F)cc(Cn2cc[nH]c2=S)cc1F`, the Ki [1] is reported as 5.7 nM, the MAP (Rattus norvegicus [8]) is reported as 137 mmHg and the Ratio [13] is reported as 0.082.
`Oc1ccc(Cn2cc[nH]c2=S)cc1` gave an MAP (Rattus norvegicus [8]) of 137 mmHg.
Molecule `CCCCc1ccc(C(=O)O)nc1` [FUSARIC ACID] has a Ki [1] of 149 nM and a Ratio [12] of 0.109.
